Lmaj promast = inhibitors of Leishmania major promastigote growth; inhibition, % at 10 µM; Leishmania major promastigotes, resazurin fluorescence viability; AID 1063; 200,000 compounds, 9% hits; in the data active = inhibition above about 50%;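 also: promastigotes grown with compound for 44 hours at 28 °C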
HCT116 PTEN-null = suppresses growth of cells with PTEN deletion | HCT116 PTEN-null viability, CellTiter-Glo, 60 h; hits give low values | viability, % at 10 µM | 140,000 compounds, 1.2% hits | AID 827;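 active = viability at or below a set limit, 4 SD under the median of all tested compounds, cut at about 3.7% in these data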;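 also: PTEN knockout HCT116 line with beta catenin targeted HCT116 as companion control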
PMI act hi M6P = increases human PMI activity with near-saturating mannose 6-phosphate. P34949. activation factor at 20 µM. coupled PMI enzyme assay, resazurin fluorescence, 20 min; hits give high values; 1 = untreated enzyme, 0 = substrate-free blank. 190,000 compounds, 0.34% hits;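 active = activation factor of 2 or more at 20 µM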
Target sequence (P34949 whole entry, looked up): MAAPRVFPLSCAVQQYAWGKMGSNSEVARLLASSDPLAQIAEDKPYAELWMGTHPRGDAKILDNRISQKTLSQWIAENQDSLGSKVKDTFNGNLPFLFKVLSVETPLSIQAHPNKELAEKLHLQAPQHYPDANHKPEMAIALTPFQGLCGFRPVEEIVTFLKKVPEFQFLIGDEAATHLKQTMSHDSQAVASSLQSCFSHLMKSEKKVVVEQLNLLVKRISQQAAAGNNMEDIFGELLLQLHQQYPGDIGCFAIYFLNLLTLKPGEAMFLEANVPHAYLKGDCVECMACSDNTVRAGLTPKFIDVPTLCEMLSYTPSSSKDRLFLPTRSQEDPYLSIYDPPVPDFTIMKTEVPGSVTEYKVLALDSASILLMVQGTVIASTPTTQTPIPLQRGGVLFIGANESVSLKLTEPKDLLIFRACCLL
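Test system: Human PMI in coupled enzyme assay | Input: 15 ng/mL PMI | Medium: HEPES-buffered pH 7.4 with magnesium and detergent | Compound: One concentration, 20 µM, in 1% DMSO | Incubation: Enzyme reaction with compound 20 min at room temperature | Detection: Diaphorase-driven resazurin-to-resorufin fluorescence, excitation 544, emission 590 nm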
HCT116 bCat-KO = beta-catenin-lacking colon tumor cell growth suppression; HCT116 beta-catenin knockout viability, CellTiter-Glo, 60 h; hits give low values; viability, % at 10 µM; AID 818; 140,000 compounds, 1.5% hits;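 active = viability at or under a set limit, the compound median less 4 SD, cut at about 6% in these data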;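 also: 0% = Hyamine 1622 control at 20 µM and 100% = untreated cell control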
PMI activator = activators of human phosphomannose isomerase; P34949; purified human PMI, coupled resazurin fluorescence, 20 min; hits give high values; 1 = vehicle control, 0 substrate-free wells; 190,000 compounds, 0.005% hits; activation factor at 20 µM;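 active = activation factor of 2 or more at 20 µM, relative to plate controls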
Starred values were filed as active, the others as inactive; nt = no result given. Hits are enriched below; roughly 9.6% of the tested compounds scored in any of these assays.

SMILES	Lmaj promast	HCT116 PTEN-null	PMI act hi M6P	HCT116 bCat-KO	PMI activator
Cc1ccc(NC(=O)C(=O)NCCN2CCN(C(=S)Nc3ccccc3)CC2)cc1	-1	101	1	91	1
CCCCc1c(O)nc(SCC(=O)N2CCOCC2)[nH]c1=O	-7	95	0.9	101	1
CCOC(=O)c1cc2c(ccn2-c2ccc(F)cc2)n1CC(=O)N1CCN(C(=O)c2ccco2)CC1	-4	94	0.9	83	1
NS(=O)(=O)c1ccc(NCc2cc(Cl)ccc2OCc2ccccc2F)cc1	28	69	0.8	69	0.8
CC(C)[C@H](Nc1ccc(S(=O)(=O)N2CCOCC2)cc1[N+](=O)[O-])C(=O)OCC(N)=O	51*	102	1	103	1
CCOC(=O)c1c(C)[nH]c(C(=O)OCC(=O)Nc2cc(C)c(Cl)cc2OC)c1C	-1	1.5*	1.1	1.6*	1
CC(C)(CNC(=S)NCCc1ccccc1)CNC(=S)NCCc1ccccc1	95*	21	0.9	24	0.9
O=C1CN(C(=O)/C=C/c2ccc(Cl)cc2Cl)CCN1	-1	nt	1.2	nt	1.1
O=C(Nc1ccccc1)c1ccc(NCCc2ccccc2)c([N+](=O)[O-])c1	-8	88	1	86	0.9
Cc1cccc(NC(=O)CSc2nnc([C@@H](N)Cc3ccccc3)o2)c1C	-1	94	1	97	0.9
CCCCCCCCCC[n+]1cccc2c3ccccc3ccc21	100*	nt	1.2	nt	1.1
O=C(Cn1cnc2ccccc21)c1ccc(Br)cc1	5	nt	0.8	nt	0.8
Cc1ccc(S(=O)(=O)N(CC(=O)N2CCCCCC2)c2ccccc2)cc1	75*	105	1	92	1
CC(=O)C(=Nc1ccccc1Cl)NNc1ccc(Cl)cc1	93*	70	1.5	75	1.3
COc1ccc(-c2cn3c(C)c(C(=O)NCCN4CCOCC4)sc3n2)cc1	-4	77	1.4	92	1.3
COc1ccc(NC(=S)N(CCCN2CCOCC2)C(C)c2cc3ccccc3o2)cc1 (stereo unspecified)	72*	nt	0.9	nt	0.9
O=C(O)CCCC(=O)N1CCc2cc(S(=O)(=O)NCc3ccc(F)cc3)ccc21	-8	nt	1.1	nt	1.1
CCOC(=O)C1=C(N)Oc2cc(O)ccc2C1c1cccnc1 (stereo unspecified)	92*	85	1	95	1
COc1cc2c(cc1NC(=O)COC(=O)C(CCSC)NC(=O)c1ccccc1Cl)oc1ccccc12 (stereo unspecified)	67*	74	1	74	1
Cn1c(NC(=O)C[n+]2cc(-c3ccc(Cl)cc3)n3c2CCC3)cc(=O)n(C)c1=O	36	94	1.1	98	1
Cc1ccc(C(=O)N2CC(=O)Nc3ccc(F)cc3C2c2ccccc2)cc1[N+](=O)[O-] (stereo unspecified)	17	77	1.1	82	1
Cc1cccc(C)c1OCC(=O)N/N=C/c1ccc2c(c1)OCO2	-3	30	1.1	20	1
CCOc1ccc(-c2nc(-c3ccc(OC)cc3)no2)cc1OCC	14	103	0.9	88	1
Cc1cc2nnn(-c3nnc(-c4ccccc4)c4ccccc34)c2cc1C	-1	91	1	92	1.1
COc1ccc(-c2nc(-n3c(C)c(C(C)=O)c(C(C)=O)c3C)sc2C)cc1OC	66*	84	1	90	1
SMILES	Lmaj promast	HCT116 PTEN-null	PMI act hi M6P	HCT116 bCat-KO	PMI activator
NC(=O)/C(=C\c1ccccc1)NC(=O)/C=C/c1ccccc1	-8	90	1.1	95	1.1
Cn1c(=O)n(Cc2ccccc2)c2ccccc21	-7	102	1	98	1
O=C(CN1C(=O)NC2(CCCCC2)C1=O)NCc1cccs1	-2	90	1	95	0.9
CCOC(=O)c1ccc(NC(=S)N(CCN2CCCCCC2)Cc2ccco2)cc1	95*	nt	1	nt	1
O=C(Nc1nc(-c2ccccc2)cs1)C1CCCCN1S(=O)(=O)c1ccc(Cl)cc1 (stereo unspecified)	100*	25	1	23	0.9
O=C(NC(=S)Nc1ccccc1)c1ccc(-c2ccccc2)cc1	45	102	1	112	0.9
Cc1noc(C)c1COc1cccc(C(=O)Nc2ccc(OCc3ccccc3)cc2)c1	53*	67	1	60	0.9
CCOC(=O)c1cccc(NC(=O)/C=C/c2ccc3c(c2)OCO3)c1	9	76	0.7	81	0.9
Cc1ccc(-c2cc(C(=O)NN=C3CCCC3)c3ccccc3n2)cc1	-2	66	1	72	1
CCN1CCN(Cc2cccc(Oc3ccc(Cl)cc3)c2)CC1	96*	69	1.2	63	1.1
COc1ccc(/C=C2\SC(=O)N(CCNC(=O)C3CCN(S(=O)(=O)c4cccs4)CC3)C2=O)cc1	64*	93	1	94	0.9
COc1ccc(C2CC(c3ccccc3)=NN2S(=O)(=O)c2ccc(C)cc2)c(OC)c1 (stereo unspecified)	26	75	1	68	1.1
CSc1ccccc1C(=O)OCC(=O)NC1CCS(=O)(=O)C1 (stereo unspecified)	-4	nt	1.1	nt	1.1
COc1cc(CNCCN2CCOCC2)ccc1OCc1ccc(Cl)cc1	94*	72	1.1	75	1
Cc1ccc(-c2nnc(SCC(=O)N/N=C/c3ccc(C)s3)n2-c2ccccc2)cc1	32	106	1	105	0.9
Cc1ccccc1-c1nn(-c2ccc(F)cc2F)cc1CNCCCN(C)C	100*	nt	1	nt	0.9
COc1ccc(-c2[nH]n(-c3ccc([N+](=O)[O-])cc3)c(=O)c2C=NCc2ccccc2)cc1	-5	82	1.1	86	1
C/C(=N\NC(=O)COc1ccc(C)cc1Br)c1cc([N+](=O)[O-])cs1	59*	nt	0.9	nt	0.8
Cc1cccc[n+]1CCCCCCCCCC[n+]1ccccc1C	-3	nt	nt	nt	nt
CN1CCN(CC(=O)N(C)c2nc(-c3ccccc3)cs2)CC1	94*	88	1.1	86	1.2
COc1ccccc1C1c2c(C)nn(-c3ccccc3)c2NC(=O)C1NC(=O)c1ccccc1 (stereo unspecified)	75*	80	1	83	1
COC(=O)c1ccc(C(C(=O)NC2CCCCC2)N(CCc2ccccc2)C(=O)Cc2cccs2)cc1 (stereo unspecified)	-6	87	1	97	0.9
Cc1oc2ccc(O)c(CN3CCOCC3)c2c1C(=O)c1ccc(Cl)cc1	52*	48	0.8	55	0.9
CCOC(=O)N1CCC(=NNC(=O)c2ccc(O)cc2)CC1	-7	94	1	99	1
CCN(CC)CCNC(=O)C(=O)NCC1OCCN1S(=O)(=O)c1ccc2c(c1)OCCO2 (stereo unspecified)	-3	nt	1	nt	1

Source: PubChem BioAssay
